# Measured values: ChEMBL document CHEMBL3091328, “Synthesis, DNA-binding abilities and anticancer activities of triazole-pyrrolo[2,1-c][1,4]benzodiazepines hybrid scaffolds” (Bioorg Med Chem Lett, 2013)
# Activity calls are given as the source filed them. The calls are words filed in the database; no cut-off is given here.
# System: not listed separately
# Assay: Cytotoxicity against human skin fibroblasts assessed as cell survival at 5 uM after 24 hrs by MTT assay relative to control
# Parameters: species or system Skin fibroblast
# Conditions: read-out: Survival
# In short: (§1)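 Cells exposed to agent at 5 µM for 24 h, then growth and viability measured by MTT assay. Survival given as percent of untreated control.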
row,SMILES,"viability at 24 h, 5 µM [%]"
1,COc1cccc(-c2cn(C/C=C\COc3cc4c(cc3OC)C(=O)N3CCC[C@H]3C=N4)nn2)c1,90.4
2,COc1cc2c(cc1OC/C=C/Cn1cc(-c3ccccc3OC)nn1)N=C[C@@H]1CCCN1C2=O,100

# System: A-375
# Assay: Induction of apoptosis in human A375 cells assessed as decrease in Bcl-XL protein level at 5 uM after 24 hrs by Western blotting analysis
# Type: functional, cell-based
# Conditions: not given
# In short: (§2)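 Lysates from A375 cells exposed 24 h to 5 μM, or to a range of concentrations, immunoblotted with specific antibodies against Bcl-2, Bcl-xL, Bax, Bad, caspase-3 and PARP; actin probed as loading control; three separate experiments.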
row,SMILES,Activity
1,COc1cccc(-c2cn(C/C=C\COc3cc4c(cc3OC)C(=O)N3CCC[C@H]3C=N4)nn2)c1,Active

# System: A-375
# Assay: Cytotoxicity against human A375 cells assessed as cell survival after 12 to 24 hrs by MTT assay relative to control
# Type: functional, cell-based
# Conditions: not given
# In short: (§3)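 A375 cells seeded at 10,000 per well, attached overnight, then exposed in triplicate to 0, 1, 3 or 5 μM for 0, 12 or 24 h; viability by MTT absorbance versus untreated control; IC50 taken as mean of dose-response curves from three experiments.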
row,SMILES,Activity
1,COc1cccc(-c2cn(C/C=C\COc3cc4c(cc3OC)C(=O)N3CCC[C@H]3C=N4)nn2)c1,Dose-dependent effect

# System: A-375
# Assay: Cytotoxicity against human A375 cells assessed as cell survival at 1 to 5 uM after 12 hrs by MTT assay relative to control
# Type: functional, cell-based
# Conditions: not given
# In short: as §3
row,SMILES,Activity
1,COc1cccc(-c2cn(C/C=C\COc3cc4c(cc3OC)C(=O)N3CCC[C@H]3C=N4)nn2)c1,inactive
2,COc1cc2c(cc1OC/C=C/Cn1cc(-c3ccccc3OC)nn1)N=C[C@@H]1CCCN1C2=O,inactive

# System: A-375
# Assay: Upregulation of p53 mRNA expression in human A375 cells at 5 uM after 24 hrs by RT-PCR analysis
# Type: functional, cell-based
# Conditions: not given
# In short: (§4)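 A375 cells treated 24 h at 5 μM; p53, p21, p27 and cyclin D1 transcripts quantified by qPCR, normalised to β-actin in each sample, compared with control.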
row,SMILES,Activity
1,COc1cccc(-c2cn(C/C=C\COc3cc4c(cc3OC)C(=O)N3CCC[C@H]3C=N4)nn2)c1,Active

# System: A-375
# Assay: Cell cycle arrest in human A375 cells assessed as accumulation at G2/M phase after 24 hrs by propidium iodide staining-based flow cytometry (reference value: 15.2 +/- 0.6%)
# Type: functional
# Conditions: not given
row,SMILES,Activity [%]
1,COc1cccc(-c2cn(C/C=C\COc3cc4c(cc3OC)C(=O)N3CCC[C@H]3C=N4)nn2)c1,3.3
2,COc1cc2c(cc1OC/C=C/Cn1cc(-c3ccccc3OC)nn1)N=C[C@@H]1CCCN1C2=O,5.1

# System: A549
# Assay: Cytotoxicity against human A549 cells assessed as cell survival at 5 uM after 24 hrs by MTT assay relative to control
# Type: functional
# Conditions: A549, 24 h, read-out: Survival
# In short: as §1
row,SMILES,viability at 5 µM [%]
1,COc1cccc(-c2cn(C/C=C\COc3cc4c(cc3OC)C(=O)N3CCC[C@H]3C=N4)nn2)c1,100
2,COc1cc2c(cc1OC/C=C/Cn1cc(-c3ccccc3OC)nn1)N=C[C@@H]1CCCN1C2=O,91

# System: A-375
# Assay: Induction of apoptosis in human A375 cells assessed as increase in Bax protein level at 5 uM after 24 hrs by Western blotting analysis
# Type: functional, cell-based
# Conditions: not given
# In short: as §2
row,SMILES,Activity
1,COc1cccc(-c2cn(C/C=C\COc3cc4c(cc3OC)C(=O)N3CCC[C@H]3C=N4)nn2)c1,Active

# System: A-375
# Assay: Downregulation of cyclin D1 mRNA expression in human A375 cells at 5 uM after 24 hrs by RT-PCR analysis
# Type: functional, cell-based
# Conditions: not given
# In short: as §4
row,SMILES,Activity
1,COc1cccc(-c2cn(C/C=C\COc3cc4c(cc3OC)C(=O)N3CCC[C@H]3C=N4)nn2)c1,Active

# System: A-375
# Assay: Cytotoxicity against human A375 cells assessed as cell survival at 1 to 5 uM by MTT assay relative to control
# Type: functional, cell-based
# Conditions: TDE = time-dependent effect
# In short: as §3
row,SMILES,Activity
1,COc1cccc(-c2cn(C/C=C\COc3cc4c(cc3OC)C(=O)N3CCC[C@H]3C=N4)nn2)c1,tde

# System: A-375
# Assay: Induction of apoptosis in human A375 cells assessed as decrease in Bcl-2 protein level at 5 uM after 24 hrs by Western blotting analysis
# Type: functional, cell-based
# Conditions: not given
# In short: as §2
row,SMILES,Activity
1,COc1cccc(-c2cn(C/C=C\COc3cc4c(cc3OC)C(=O)N3CCC[C@H]3C=N4)nn2)c1,Active

# System: A-375
# Assay: Cell cycle arrest in human A375 cells assessed as accumulation at S phase after 24 hrs by propidium iodide staining-based flow cytometry (reference value: 11.8 +/- 0.1%)
# Type: functional
# Conditions: not given
row,SMILES,Activity [%]
1,COc1cccc(-c2cn(C/C=C\COc3cc4c(cc3OC)C(=O)N3CCC[C@H]3C=N4)nn2)c1,6.7
2,COc1cc2c(cc1OC/C=C/Cn1cc(-c3ccccc3OC)nn1)N=C[C@@H]1CCCN1C2=O,8.1

# System: B16
# Assay: Cytotoxicity against mouse B16 cells assessed as cell survival at 5 uM after 24 hrs by MTT assay relative to control
# Type: functional
# Conditions: B16, 24 h, read-out: Survival
# In short: as §1
row,SMILES,viability at 5 µM [%]
1,COc1cccc(-c2cn(C/C=C\COc3cc4c(cc3OC)C(=O)N3CCC[C@H]3C=N4)nn2)c1,74.2
2,COc1cc2c(cc1OC/C=C/Cn1cc(-c3ccccc3OC)nn1)N=C[C@@H]1CCCN1C2=O,98.9

# System: A-375
# Assay: Upregulation of p21 mRNA expression in human A375 cells at 5 uM after 24 hrs by RT-PCR analysis
# Type: functional, cell-based
# Conditions: not given
# In short: as §4
row,SMILES,Activity
1,COc1cccc(-c2cn(C/C=C\COc3cc4c(cc3OC)C(=O)N3CCC[C@H]3C=N4)nn2)c1,Active

# System: A-375
# Assay: Cell cycle arrest in human A375 cells assessed as accumulation at G1 phase after 24 hrs by propidium iodide staining-based flow cytometry (reference value: 65.3 +/- 0.1%)
# Type: functional
# Conditions: not given
row,SMILES,Activity [%]
1,COc1cccc(-c2cn(C/C=C\COc3cc4c(cc3OC)C(=O)N3CCC[C@H]3C=N4)nn2)c1,82.3
2,COc1cc2c(cc1OC/C=C/Cn1cc(-c3ccccc3OC)nn1)N=C[C@@H]1CCCN1C2=O,69.5

# System: A-375
# Assay: Cell cycle arrest in human A375 cells assessed as accumulation at sub-G1 phase after 24 hrs by propidium iodide staining-based flow cytometry (reference value: 7.7 +/- 0.1%)
# Type: functional
# Conditions: not given
row,SMILES,Activity [%]
1,COc1cccc(-c2cn(C/C=C\COc3cc4c(cc3OC)C(=O)N3CCC[C@H]3C=N4)nn2)c1,7.7
2,COc1cc2c(cc1OC/C=C/Cn1cc(-c3ccccc3OC)nn1)N=C[C@@H]1CCCN1C2=O,17.3

# System: A2058
# Assay: Cytotoxicity against human A2058 cells assessed as cell survival at 5 uM after 24 hrs by MTT assay relative to control
# Type: functional
# Conditions: A2058, 24 h, read-out: Survival
# In short: as §1
row,SMILES,viability at 5 µM [%]
1,COc1cccc(-c2cn(C/C=C\COc3cc4c(cc3OC)C(=O)N3CCC[C@H]3C=N4)nn2)c1,40.7
2,COc1cc2c(cc1OC/C=C/Cn1cc(-c3ccccc3OC)nn1)N=C[C@@H]1CCCN1C2=O,57.9

# System: A-375
# Assay: Upregulation of p27 mRNA expression in human A375 cells at 5 uM after 24 hrs by RT-PCR analysis
# Type: functional, cell-based
# Conditions: not given
# In short: as §4
row,SMILES,Activity
1,COc1cccc(-c2cn(C/C=C\COc3cc4c(cc3OC)C(=O)N3CCC[C@H]3C=N4)nn2)c1,Active

# System: HEK-293T
# Assay: Cytotoxicity against human 293T cells assessed as cell survival at 5 uM after 24 hrs by MTT assay relative to control
# Type: functional
# Conditions: read-out: Survival
# In short: as §1
row,SMILES,viability at 5 µM [%]
1,COc1cccc(-c2cn(C/C=C\COc3cc4c(cc3OC)C(=O)N3CCC[C@H]3C=N4)nn2)c1,42.8
2,COc1cc2c(cc1OC/C=C/Cn1cc(-c3ccccc3OC)nn1)N=C[C@@H]1CCCN1C2=O,55

# System: A-375
# Assay: Induction of apoptosis in human A375 cells at 5 uM after 24 hrs by AnnexinV-FITC/propidium iodide staining-based fluorimetric analysis (reference value: 2.6%)
# Type: functional
# Conditions: not given
row,SMILES,Activity [%]
1,COc1cccc(-c2cn(C/C=C\COc3cc4c(cc3OC)C(=O)N3CCC[C@H]3C=N4)nn2)c1,16.4

# System: not listed separately
# Assay: Cytotoxicity against human RPMI7951 cells assessed as cell survival at 5 uM after 24 hrs by MTT assay relative to control
# Type: functional
# Conditions: RPMI-7951, 24 h, read-out: Survival
# In short: as §1
row,SMILES,viability at 5 µM [%]
1,COc1cccc(-c2cn(C/C=C\COc3cc4c(cc3OC)C(=O)N3CCC[C@H]3C=N4)nn2)c1,65.3
2,COc1cc2c(cc1OC/C=C/Cn1cc(-c3ccccc3OC)nn1)N=C[C@@H]1CCCN1C2=O,83

# System: Ca9-22
# Assay: Cytotoxicity against human Ca9-22 cells assessed as cell survival at 5 uM after 24 hrs by MTT assay relative to control
# Type: functional
# Conditions: Ca9-22, 24 h, read-out: Survival
# In short: as §1
row,SMILES,viability at 5 µM [%]
1,COc1cccc(-c2cn(C/C=C\COc3cc4c(cc3OC)C(=O)N3CCC[C@H]3C=N4)nn2)c1,50
2,COc1cc2c(cc1OC/C=C/Cn1cc(-c3ccccc3OC)nn1)N=C[C@@H]1CCCN1C2=O,95.6

# System: A-375
# Assay: Cytotoxicity against human A375 cells assessed as cell survival at 5 uM after 24 hrs by MTT assay relative to control
# Type: functional
# Conditions: A-375, 24 h, read-out: Survival
# In short: as §1
row,SMILES,viability at 5 µM [%]
1,COc1cccc(-c2cn(C/C=C\COc3cc4c(cc3OC)C(=O)N3CCC[C@H]3C=N4)nn2)c1,48.4
2,COc1cc2c(cc1OC/C=C/Cn1cc(-c3ccccc3OC)nn1)N=C[C@@H]1CCCN1C2=O,58.4

# System: A-375
# Assay: Induction of apoptosis in human A375 cells assessed as increase in Bad protein level at 5 uM after 24 hrs by Western blotting analysis
# Type: functional, cell-based
# Conditions: not given
# In short: as §2
row,SMILES,Activity
1,COc1cccc(-c2cn(C/C=C\COc3cc4c(cc3OC)C(=O)N3CCC[C@H]3C=N4)nn2)c1,Active
